Test results as given in ChEMBL document CHEMBL1275252, “First survey of metallo-beta-lactamases in clinical isolates of Pseudomonas aeruginosa in a German university hospital” (2010).
In brackets after ≈: the same amount, converted by molar mass.

Tests used:
Assay type in all cases: functional
Pseudomonas aeruginosa [1] = experiment: Antimicrobial activity against Pseudomonas aeruginosa isolate PA399 expressing VIM-2 beta-lactamase
Pseudomonas aeruginosa [2] = experiment: Antimicrobial activity against Pseudomonas aeruginosa isolate PA462 expressing VIM-2 beta-lactamase
Pseudomonas aeruginosa [3] = experiment: Antimicrobial activity against Pseudomonas aeruginosa isolate PA465 expressing VIM-2 beta-lactamase
Pseudomonas aeruginosa [4] = experiment: Antimicrobial activity against Pseudomonas aeruginosa isolate PA469 expressing VIM-2 beta-lactamase
Pseudomonas aeruginosa [5] = experiment: Antimicrobial activity against Pseudomonas aeruginosa isolate PA475 expressing VIM-2 beta-lactamase
Pseudomonas aeruginosa [6] = experiment: Antimicrobial activity against Pseudomonas aeruginosa isolate PA477 expressing VIM-2 beta-lactamase
Pseudomonas aeruginosa [7] = experiment: Antimicrobial activity against Pseudomonas aeruginosa isolate PA481 expressing VIM-2 beta-lactamase
Pseudomonas aeruginosa [8] = experiment: Antimicrobial activity against Pseudomonas aeruginosa isolate PA500 expressing VIM-1 beta-lactamase
Pseudomonas aeruginosa [9] = experiment: Antimicrobial activity against Pseudomonas aeruginosa isolate PA510 expressing VIM-2 beta-lactamase
Pseudomonas aeruginosa [10] = experiment: Antimicrobial activity against metallo-beta-lactamase-negative Pseudomonas aeruginosa isolate PA459
Method in brief: (§1)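 MBL-negative clinical P. aeruginosa isolates with reduced imipenem susceptibility, collected at the study hospital, some from cystic fibrosis patients. Species identity was confirmed by automated Gram-negative identification card. MIC was read in μg/ml.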

Pseudomonas aeruginosa [11] = experiment: Antimicrobial activity against metallo-beta-lactamase-negative Pseudomonas aeruginosa isolate PA460
Pseudomonas aeruginosa [12] = experiment: Antimicrobial activity against metallo-beta-lactamase-negative Pseudomonas aeruginosa isolate PA479
Pseudomonas aeruginosa [13] = experiment: Antimicrobial activity against metallo-beta-lactamase-negative Pseudomonas aeruginosa isolate PA483
Pseudomonas aeruginosa [14] = experiment: Antimicrobial activity against metallo-beta-lactamase-negative Pseudomonas aeruginosa isolate PA494
Pseudomonas aeruginosa [15] = experiment: Antimicrobial activity against metallo-beta-lactamase-negative Pseudomonas aeruginosa isolate PA507; method in brief: as §1
Pseudomonas aeruginosa [16] = experiment: Antimicrobial activity against metallo-beta-lactamase-negative Pseudomonas aeruginosa isolate PA509

MIC (Pseudomonas aeruginosa [1]) [µg/mL]	MIC (Pseudomonas aeruginosa [2]) [µg/mL]	MIC (Pseudomonas aeruginosa [3]) [µg/mL]	MIC (Pseudomonas aeruginosa [4]) [µg/mL]	MIC (Pseudomonas aeruginosa [5]) [µg/mL]	MIC (Pseudomonas aeruginosa [6]) [µg/mL]	MIC (Pseudomonas aeruginosa [7]) [µg/mL]	MIC (Pseudomonas aeruginosa [8]) [µg/mL]	MIC (Pseudomonas aeruginosa [9]) [µg/mL]	MIC (Pseudomonas aeruginosa [11]) [µg/mL]	MIC (Pseudomonas aeruginosa [12]) [µg/mL]	MIC (Pseudomonas aeruginosa [14]) [µg/mL]	MIC (Pseudomonas aeruginosa [16]) [µg/mL]	Molecule	MIC (Pseudomonas aeruginosa [10]) [µg/mL]	MIC (Pseudomonas aeruginosa [13]) [µg/mL]	MIC (Pseudomonas aeruginosa [15]) [µg/mL]
1	1	2	1	1	1	1	1	1	1	1	1	2	COLISTIN	1	1	1
≥ 4	≥ 4	≥ 4	≥ 4	≥ 4	≥ 4	≥ 4	≥ 4	≥ 4	≥ 4	≥ 4	≥ 4	≥ 4	O=C(O)c1cn(C2CC2)c2cc(N3CCNCC3)c(F)cc2c1=O [CIPROFLOXACIN]			

Molecule	MIC (Pseudomonas aeruginosa [1]) [µg/mL]	MIC (Pseudomonas aeruginosa [2]) [µg/mL]	MIC (Pseudomonas aeruginosa [3]) [µg/mL]	MIC (Pseudomonas aeruginosa [4]) [µg/mL]	MIC (Pseudomonas aeruginosa [5]) [µg/mL]	MIC (Pseudomonas aeruginosa [6]) [µg/mL]	MIC (Pseudomonas aeruginosa [7]) [µg/mL]	MIC (Pseudomonas aeruginosa [8]) [µg/mL]	MIC (Pseudomonas aeruginosa [9]) [µg/mL]	MIC (Pseudomonas aeruginosa [11]) [µg/mL]	MIC (Pseudomonas aeruginosa [12]) [µg/mL]	MIC (Pseudomonas aeruginosa [14]) [µg/mL]	MIC (Pseudomonas aeruginosa [16]) [µg/mL]	MIC (Pseudomonas aeruginosa [10]) [µg/mL]	MIC (Pseudomonas aeruginosa [13]) [µg/mL]	MIC (Pseudomonas aeruginosa [15]) [µg/mL]
C[C@H]1[C@H](NC(=O)/C(=N\OC(C)(C)C(=O)O)c2csc(N)n2)C(=O)N1S(=O)(=O)O [AZTREONAM]	16 (≈ 36.7 µM)	16 (≈ 36.7 µM)	16 (≈ 36.7 µM)	16 (≈ 36.7 µM)	16 (≈ 36.7 µM)	16 (≈ 36.7 µM)	16 (≈ 36.7 µM)	4 (≈ 9.19 µM)	≥ 64	16 (≈ 36.7 µM)	32 (≈ 73.5 µM)	16 (≈ 36.7 µM)	8 (≈ 18.4 µM)	16 (≈ 36.7 µM)	64 (≈ 147 µM)	16 (≈ 36.7 µM)
